The text below walks through data of PMC12800764 (ESMO Open, 2025).

Entries after “also recorded” stand apart in the source; their conditions may differ.

A short description of data set [1]: Plasma pharmacokinetics of E7386, noncompartmental analysis, Study 103. The format is in vivo, human. The settings on record: 10-160 mg b.i.d.
Data set [2] deals with patients with advanced, unresectable, or recurrent solid tumors. Put plainly: Safety assessments. It counts as in vivo, human. An outline of the steps:
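Safety covered all AEs of any grade, including DLTs and serious AEs, graded by NCI CTCAE v5.0. Hematology, chemistry and urinalysis were sampled before dosing at scheduled visits. Oral test compound was given b.i.d. in 28-day cycles (10-160 mg dose-escalation; 100 or 120 mg expansion). The analysis set was all patients receiving ≥1 dose.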

The next data set relates to ECC10 xenograft. Conditions: human gastric cancer cell line (ECC10) xenograft model; cited from earlier work. (In general: In xenograft studies the graft and the host belong to different species.)
Data set [3] concerns patients with advanced, unresectable, or recurrent solid tumors. The data set can be described thus: Bone assessments. The format is in vivo, human. An outline of the steps:
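Both parts used DXA bone density at screening, C2D1 and every 12 weeks (±7 days) from C1D1. Fasting serum β-CTX was measured at screening, C2D1, C3D1, then every 8 weeks and at end of treatment. Dose-escalation added β-CTX at C1D15; expansion added DXA (C2D1 ±7 days) at end of treatment and when clinically indicated. Osteoporosis (T-score < −2.5) and untreated bone metastasis excluded patients.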

The subject of data set [4] is advanced, unresectable, or recurrent solid tumors. Put plainly: Antitumor activity by investigators, RECIST v1.1, Study 103. It counts as in vivo, human. An outline of the steps:
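Investigators assessed tumors by CT/MRI every 8 weeks, at end of treatment and when clinically indicated, using the screening modality and settings, per RECIST v1.1. Endpoints were objective response (CR/PR), disease control (CR/PR/SD) and clinical benefit (CR, PR, or SD lasting ≥23 weeks). All patients receiving ≥1 dose of oral test compound (b.i.d., 28-day cycles) were analysed.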

A further data set relates to Apc^Min/+ mice. The settings on record: cited from earlier work.
The test system of a further data set is bone formation. Conditions: rats; 7-day repeated-dose toxicity study; ref Data on file; cited from earlier work.
Data set [5] concerns activating transcription factor 4 pathway. Conditions: preclinical models of HCC; cited from earlier work.
Data set [6] has as its system patients with advanced, unresectable, or recurrent solid tumors. The data set can be described thus: Dose-limiting toxicity evaluation. The format is in vivo, human. An outline of the steps: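 A 3 + 3 escalation started at 10 mg b.i.d. oral, given continuously in 28-day cycles; 10, 15 and 20 mg were predefined. Above 20 mg, steps were 100%, 40%-60% or 25%-39% depending on treatment-related grade 2 or ≥3 toxicity. DLTs were drug-related AEs in cycle 1 (28 days), graded by CTCAE v5.0. Patients dosed as planned in C1, or having a DLT, formed the analysis set.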

For another data set, the system named is advanced solid tumors. The settings on record: 0 of 25; cited from earlier work.
The subject of a further data set is desmoid tumors. The settings on record: patients with desmoid tumors; cited from earlier work.
The next data set deals with endometrial cancer. Conditions: cited from earlier work.

Consider `C=CCN1CC(=O)N2[C@@H](Cc3ccc(O)cc3F)C(=O)N(Cc3cccc(N4CC(N5CCN(CC)CC5)C4)n3)C[C@@H]2N1C(=O)NCc1ccccc1` [E7386], for which the “E7386 exposure versus dose” value in data set [1] (single and repeat dose, large inter-subject variability) is “generally increased with dose”. Besides, the “Time at which maximum plasma concentration was reached” value in [1] (after oral administration on C1D1) is 0.5 to 2.0 h. In [1] (for each dose), the “Geometric mean accumulation ratios for AUC” value is recorded as 1.12-3.81 and the “Geometric mean accumulation ratios for Cmax” value is reported as 0.65-3.97. Besides, the “Deaths due to TEAEs” value in data set [2] (both parts) is listed as “No patients died due to TEAEs”. In [2] (dose-escalation part), the “Nausea (TEAE) frequency” value was 83.3%, the “Patients with grade ≥3 TEAEs” value is 15 patients, the “Patients with grade ≥3 anemia” value is recorded as “four” and the “Vomiting (TEAE) frequency” value was found to be 61.1%. In addition, the “TEAEs leading to dose interruption” value in data set [2] (dose-escalation part, 13 patients) is given as 36.1%. Further, the “Patients with TEAEs” value in data set [2] (dose-escalation part, 35 of 36 patients) is reported as 97.2%. Also, the “TEAEs leading to dose reduction” value in data set [2] (dose-escalation part, one patient (decreased appetite)) is 2.8%. Besides, in data set [2] (dose-escalation part, two patients, not considered related to treatment), the “TEAEs leading to study-drug discontinuation” value is 5.6%. In data set [2] (expansion part), the “Nausea (TEAE) frequency” value is reported as 84.2%, the “Patients with grade ≥3 TEAEs” value stood at 10 patients, the “Patients with grade ≥3 anemia” value is listed as “two” and the “Patients with grade ≥3 hyponatremia” value is listed as “two”. In addition, in [2] (expansion part), the “Patients with grade ≥3 nausea” value is recorded as “one”, the “TEAEs leading to study-drug discontinuation” value is given as “No patient in the expansion part discontinued the study drug due to TEAEs” and the “Vomiting (TEAE) frequency” value was 73.7%. Further, in data set [2] (expansion part, 5 patients), the “TEAEs leading to dose interruption” value was found to be 26.3%. The “Patients with TEAEs” value in data set [2] (expansion part, 18 of 19 patients) was 94.7%. For the same molecule, the “TEAEs leading to dose reduction” value in [2] (expansion part, four patients) amounted to 21.1%. Moreover, the Tumor growth result in the data set with ECC10 xenograft was “inhibited tumor growth”. The “Patients with T-score < −2.5 as per DXA scan during the study” value in data set [3] (1 of 55 patients, spine: −2.4 at screening to −2.6 on C2D1) is on record as 1.8%. In [3] (7 of 55 patients), the “Patients with asymptomatic, post-baseline elevations in β-CTX >1000 pg/ml” value worked out at 12.7%. For the same molecule, the Bone fractures result in [3] (either part of the study) was “No bone fractures were reported; also recorded: no bone fracture was observed”. For the same molecule, in data set [4] (dose-escalation part, SBC at 15 mg b.i.d. and desmoid tumor at 80 mg b.i.d.), the “Patients achieving partial response (PR)” value is given as “two”. In addition, the Partial responses result in data set [4] (expansion part) was “No PRs were observed”. Besides, the “Treatment duration with durable SD” value in data set [4] (expansion part, patient with CRC (APC/KRAS/TP53 mutations), 100 mg b.i.d., no tumor size reduction) is listed as roughly 7 months. Besides, the “Treatment duration with durable SD” value in [4] (expansion part, patient with HCC, 120 mg b.i.d., with tumor size reduction) is roughly 7 months. Further, the “Antitumor activity in patients with CRC” value in data set [4] (irrespective of APC mutation status) is reported as “did not indicate antitumor activity”. Also, the “Treatment period of responder (PR)” value in data set [4] (patient with desmoid tumor, 80 mg b.i.d. cohort, ongoing at data cut-off) is given as greater than 3.5 years. In [4] (patient with solid pseudopapillary neoplasm of the pancreas, 30 mg b.i.d. cohort), the “Treatment duration with durable SD” value is listed as greater than 2.5 years. Further, the “Polyp formation in the intestine” value with Apc^Min/+ mice is reported as “suppressed polyp formation”. The “Doses at which effects on bone formation were observed” value in the data set with bone formation is given as no less than 60 mg/kg. The “Effect on activating transcription factor 4 pathway” value in [5] was “up-regulate the activating transcription factor 4 pathway”. The “Patients with dose-limiting toxicities (grade 3 decreased appetite)” value in data set [6] (160 mg b.i.d. cohort, cycle 1, dose-escalation) was “two”. Moreover, the Dose-limiting toxicities result in data set [6] (10-120 mg b.i.d. cohorts, dose-escalation) is recorded as “no DLTs were observed”. The “Recommended dose of E7386 monotherapy” value in data set [6] (oral, 28-day cycles) is 120 mg b.i.d.

Regarding `Cc1c(-c2ccnc(C(F)(F)F)c2)ncn1CC(=O)Nc1ccc(-c2cnccn2)cn1` [RXC004], in the data set on advanced solid tumors, the “Objective response rate (ORR)” value is 0%.

Consider `C[C@@H]1C[C@H](C)CN(S(=O)(=O)c2ccc3c(c2)C(=NO)c2cc(S(=O)(=O)N4C[C@H](C)C[C@H](C)C4)ccc2C3=NO)C1` [tegavivint], for which the Nausea incidence in the data set with desmoid tumors was 33%.

B1: DKN-01: a DKK-1 antibody targeting the Wnt signaling pathway (antibody, chains of the INN, looked up, V domains shown)
VH: EVQLVESGGGLVQPGGSLRLSCAASGFTFSSYTMSWVRQAPGKGLEWVATISGGGFGTYYPDSVKGRFTISRDNAKNSLYLQMNSLRAEDTAVYYCARPGYNNYYFDIWGQGTTVTVSS
VL: EIVLTQSPATLSLSPGERATLSCHASDSISNSLHWYQQKPGQAPRLLIYYARQSIQGIPARFSGSGSGTDFTLTISSLEPEDFAVYYCQQSESWPLHFGGGTKVEIK
As to B1, in the data set with endometrial cancer, the TEAE nausea incidence is listed as 48.3% and the TEAE vomiting incidence is listed as 24.1%. Further, in the data set with endometrial cancer (endometrial cancer, 2 of 26), the “Objective response rate (ORR)” value is reported as 7.7%.
